Values belong to the compound of their own block, whether it stands above or below them. Active and inactive are the calls of the source. The calls are words filed in the database; no cut-off is given here.
Tests used:
A549 [1] = experiment: Reversal of GSK126 dependent antiinflammatory activity in human A549 cells assessed as decrease in Il1ra level by qRT-PCR analysis; format: functional, cell-based
A549 [2] = experiment: Reversal of GSK126 dependent antiinflammatory activity in human A549 cells assessed as decrease in IL-6 level by qRT-PCR analysis; format: functional, cell-based
A549 [3] = experiment: Reversal of GSK126 dependent antiinflammatory activity in human A549 cells assessed as decrease in Ccl2 level by qRT-PCR analysis; format: functional, cell-based
A549 [4] = experiment: Reversal of GSK126 dependent antiinflammatory activity in human A549 cells assessed as decrease in Irak1 level by qRT-PCR analysis; format: functional, cell-based
NSCLC [5] = experiment: Antiproliferative activity in mouse NSCLC cell expressing Kras G12D/+ assessed reduction in cell viability at 100 nM; format: functional, cell-based
Procedure, shortened: (§1)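 Kras G12D/+;Trp53-/- cells treated with 100 nM GSK343 or GSK669 for 5 d, with or without dox, then replated at 250 or 500 cells per well for colony formation under continued treatment. Cell numbers taken relative to controls; colony size quantified automatically. Three independent experiments.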

[6] = target: Histone-lysine N-methyltransferase EZH2 (Mus musculus) (UniProt Q61188); experiment: Inhibition of Ezh2 in mouse NSCLC cells expressing Kras G12D/+ assessed down-regulation of H3K27me3 level at 100 nM for 120 hrs by Immunoblot analysis; format: cell-based
Chain of Histone-lysine N-methyltransferase EZH2 (Mus musculus) (Q61188 whole entry): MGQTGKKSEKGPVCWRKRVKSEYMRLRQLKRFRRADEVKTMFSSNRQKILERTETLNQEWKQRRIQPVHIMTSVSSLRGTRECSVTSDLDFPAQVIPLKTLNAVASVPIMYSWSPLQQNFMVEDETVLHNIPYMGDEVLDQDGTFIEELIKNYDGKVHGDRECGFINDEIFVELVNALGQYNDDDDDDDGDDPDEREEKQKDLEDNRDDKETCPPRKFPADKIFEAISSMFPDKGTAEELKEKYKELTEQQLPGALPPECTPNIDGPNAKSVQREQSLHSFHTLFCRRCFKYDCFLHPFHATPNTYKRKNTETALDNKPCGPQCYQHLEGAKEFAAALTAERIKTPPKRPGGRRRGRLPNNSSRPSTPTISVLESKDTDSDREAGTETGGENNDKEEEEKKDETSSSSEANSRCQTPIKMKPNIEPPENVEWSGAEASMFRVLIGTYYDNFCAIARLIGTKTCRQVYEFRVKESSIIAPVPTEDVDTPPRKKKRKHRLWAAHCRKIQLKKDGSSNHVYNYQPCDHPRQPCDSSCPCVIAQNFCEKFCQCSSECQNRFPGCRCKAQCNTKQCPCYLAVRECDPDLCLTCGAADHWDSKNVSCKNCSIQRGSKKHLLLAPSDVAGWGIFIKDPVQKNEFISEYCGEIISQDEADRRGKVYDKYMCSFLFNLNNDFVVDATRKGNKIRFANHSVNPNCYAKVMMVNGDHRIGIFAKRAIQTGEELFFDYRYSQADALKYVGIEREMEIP

NSCLC [7] = experiment: Induction of cell cycle arrest in mouse NSCLC cell infected with dox-inducible EZH2 shRNA assessed as accumulation of cells at G0/G1 phase at 100 nM in presence of […] by FACS analysis; format: functional, cell-based
Procedure, shortened: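 Kras G12D/+;Trp53-/- cells carrying dox-inducible EZH2 shRNA treated with or without dox and 100 nM GSK343 for 3 d. Cells then pulsed 45 min with 10 uM BrdU and stained with anti-BrdU-FITC and propidium iodide (5 ug/ml) with RNaseA, then analyzed by FACS. Three independent experiments; Student's t test.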

NSCLC [8] = experiment: Inhibition of colony formation in mouse NSCLC cell expressing Kras G12D/+ at 100 nM; format: functional, cell-based; procedure, shortened: as §1
[9] = target: Histone-lysine N-methyltransferase EZH2 (Mus musculus) (UniProt Q61188); experiment: Inhibition of Ezh2 in mouse NSCLC cells at 100 nM in presence of […] by immunoblot analysis; format: cell-based
[10] = target: Histone-lysine N-methyltransferase EZH2 (Mus musculus) (UniProt Q61188); experiment: Inhibition of Ezh2 in mouse NSCLC cells infected with dox-inducible EZH2 shRNA assessed vinculin expression at 100 nM in presence of […] by immunoblot analysis; format: cell-based
NSCLC [11] = experiment: Antitumor activity in KrasG12D/+ harbouring mouse NSCLC cells xenografted in BALB/c nude mouse assessed as reduced tumor progression; format: functional; settings: dose 50.0 mg/kg, route iv

Compound: CC(C)(C)c1cnc(CSc2cnc(NC(=O)C3CCNCC3)s2)o1
- Activity (A549 [1]): Active
- Activity (A549 [2]): Active
- Activity (A549 [3]): Active
- Activity (A549 [4]): Active

- inhibition [6]: Active
- inhibition [9]: Active
- inhibition [10]: Active
Compound: CCCc1cc(C)[nH]c(=O)c1CNC(=O)c1cc(-c2ccnc(N3CCN(C)CC3)c2)cc2c1cnn2C(C)C
- Activity (NSCLC [5]): Active
- Activity (NSCLC [7]): Active
- inhibition (NSCLC [8]): Active

Compound: CC(C)C[C@H](NC(=O)[C@H](Cc1ccccc1)NC(=O)c1cnccn1)B(O)O
- Activity (NSCLC [11]): inactive

— ChEMBL document CHEMBL5674884, “Ezh2 inhibition in Kras-driven lung cancer amplifies inflammation and associated vulnerabilities” (J Exp Med, 2018)
